In the EternaBench riboswitch data:

Test system: MS2 coat protein
Assay: apparent Kd, MS2 coat protein; higher = weaker binding; RNA-MaP array; FMN 200 µM where present
Method in brief: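 Designs were transcribed by stalled E. coli RNA polymerase on Illumina sequencing-chip clusters. They were titrated with SNAP-549-labelled MS2 coat protein from 0.7 or 1.5 nM, doubling to 3 µM, without and then with constant ligand. Buffer: 100 mM Tris-HCl pH 7.5, 80 mM KCl, 4 mM MgCl2, BSA, DTT, yeast tRNA, Tween-20. Green signal was normalised to red-channel RNA signal and control-cluster median Fmax. Apparent Kd is the median of filtered per-cluster binding-curve fits.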

[1] = designed as: OFF switch for flavin mononucleotide, no ligand
[2] = ligand present: flavin mononucleotide, designed as: OFF switch for flavin mononucleotide
[3] = designed as: ON switch for flavin mononucleotide, no ligand
[4] = ligand present: flavin mononucleotide, designed as: ON switch for flavin mononucleotide

Row | Sequence | apparent Kd [1] | apparent Kd [2] | apparent Kd [3] | apparent Kd [4]
1 | GAGUGCUGAGGAUAUACAUGAGGAUCACCCAUGUGCUUCAGCUAGGAGACUAGCAUUGGUAGAAGGUAGUACUC | 0.0117 µM | 0.0154 µM | – | –
2 | GAGUGGAGGAAAGGAUAUACAAUGAUAAUCACAGUAGAAGGUUCUAACAUGAGGAUCACCCAUGUAGGACUAUACCAGAGAGGG | – | – | 0.0131 µM | 0.0125 µM
3 | GAGUGGAUGAGACCGCGGGCGACAUGAGGAUCACCCAUGUUGCAGGAUAUCAGUGCGUCGGCGCCUGAGAAGGGCGACAAUCAU | 0.00656 µM | 0.00711 µM | – | –
4 | GAGUGUGAAUAAGGAUAUAUGAGAGAGUGAGUAAUAGAAGGUAUACAAACAUGAGACAUGAGGAUCACCCAUGUAUCACCCAUG | – | – | 0.0208 µM | 0.0161 µM
5 | GAUACACAUGAGGAUCACCCAUGUGAGGAUAUGAUACUAUGUACUUCGGUACAUAGUAUCAGAAGGCACAUUGA | 0.0476 µM | 0.0768 µM | – | –
6 | GAUAGACAUGAGGAUCACCCAUGUGAGGAUAUGCGUACGUUGUCAGUAGGCGACGUGCGCAGAAGGCGCAAGUU | 0.0771 µM | 0.0465 µM | – | –
7 | GAUAUGUUAGGAUAUCAAACCUUGUUGAAUCAACGAGCCAGUGAGAAGGAACAUGAGGAUCACCCAUGUGUCCG | 0.0162 µM | 0.0163 µM | – | –
8 | GAUCCACAUGAGGAUCACCCAUGUGAGGAUAUGAUACUAUGUACUUCGGUACAUAGUAUCAGAAGGCAUAUUGA | 0.044 µM | 0.0757 µM | – | –
9 | GAUCCUUCUGUUAGGAUAUGCUUUGGGCUUCCGCAGCAGAAGGAACAUGAGGAUCACCCAUGUCCGAUGCCGUC | 0.0805 µM | 0.098 µM | – | –
10 | GAUCGAGAACUCACGGCGUUGCACAUGAGGAUCACCCAUGUGCAGGAUAUGGCCGCCGUCGGAGGCCAGAAGGGCACAGUAGGU | 0.0102 µM | 0.02 µM | – | –
11 | GAUCGCCAUGUCAGGAUAUCUUGUAUACCCACGUUAGAGAAGGGACAUGAGGAUCACCCAUGUACCCUGGUUUU | – | 0.0164 µM | – | –
12 | GAUCUGUGGCUUUCGCUUUGUUCACAUGAGGAUCACCCAUGUAGAAGGUAGCGGUUGAAAUUCGCUGAGGAUAUACAUAGGUGC | 0.0244 µM | 0.0527 µM | – | –
13 | GAUUAACAUGAGGAUCACCCAUGUGAGGAUAUGGAAUGGCUCAUUGUUUGAUUUCCGUCUAGAAGGCACAUCUU | 0.174 µM | 0.16 µM | – | –
14 | GAUUCGGGAGGAUAUACAUGAGGAUCACCCAUGUAUAUAUAAUAUAUUAAAUUAUCAUGUAGAAGGUUUGGGUC | 0.0243 µM | 0.0234 µM | – | –
15 | GAUUCGGGAGGAUAUACAUGAGGAUCACCCAUGUGUUUUUUGUGUGUUAUGUUAUCAUGUAGAAGGUUUGGGUC | 0.286 µM | 0.26 µM | – | –
16 | GAUUGACGACAAUUACAUGAGGAUCACCCAUGUUGUAGUAUGCAGGAUAUGUGGUAUAUUAUUUAACAGAAGGGCAAUAAUUUU | – | – | 0.081 µM | 0.0424 µM
17 | GCAACGCCUGACAUGAGGAUCACCCAUGUUAGAUUGUUAUGUCAGGAUAUAGUCUAGAAACUAGACUAGAAGGGAUGUGUUGCU | – | – | 0.703 µM | 0.131 µM
18 | GCAACGCCUGACAUGAGGAUCACCCAUGUUAGAUUGUUAUGUCAGGAUAUUGUCGCGAAAUGUGAUGAGAAGGGAUAUGUUGCU | – | – | 0.48 µM | 0.0488 µM
19 | GCACAUGAUACAGGAUAUGUUUAGGAUUUUAUAUACAGUUAUUUUAUUUUGACAGAAGGGUAUACAUGAGGAUCACCCAUGUGC | 0.0872 µM | 0.0581 µM | – | –
20 | GCACCAUUGCAAGGAUAUCCUACAGAGGGUGCAGGAGAAGGUGCAUUGGUGAGACUAUAGGACAUGAGGAUCACCCAUGUACCG | – | – | 0.068 µM | 0.0327 µM
21 | GCACGACAUGUAGGAUAUCGAGCGCCGGGCGCUCGAGAAGGACAUGAGGAUCACCCAUGUAUUCUGAGUGACCGAGGUCGUUGC | 0.0479 µM | 0.431 µM | – | –

Row | Sequence | apparent Kd [1] | apparent Kd [2] | apparent Kd [3] | apparent Kd [4]
22 | GCACGGUAUGUAGGAUAUGCAUAGCAUUGCUAUGCAGAAGGACAUGAGGAUCACCCAUGUAUGUAUUCCAUAUAUUUCCCGUGC | 0.00555 µM | 0.00587 µM | – | –
23 | GCACUGGAUGUAGGAUAUCAGGACGAUAAGUCCUGAGAAGGACAUGAGGAUCACCCAUGUAAAAUCUCACCAGUGCAUAAUAUA | 0.0136 µM | 0.0166 µM | – | –
24 | GCACUGGAUGUAGGAUAUCAGGACGAUAAGUCCUGAGAAGGACAUGAGGAUCACCCAUGUCUCAAAUACCAGUGCAAUAAUAUA | 0.0123 µM | 0.0148 µM | – | –
25 | GCACUUGCGUAGAAGGUACAUUAUAAUUAAUUGUAAGGAUAUACAAACAUGAGGAUCACCCAUGUAAAUGGAAUUUGCAAGUGC | – | – | 0.00652 µM | 0.00636 µM
26 | GCAGAACAUGAGGAUCACCCAUGUCUCUAAAGUCGAGGAUAUGGGCAGGUUAUAUCCGAACCAGAAGGCGAUCUGC | – | – | 0.127 µM | 0.0438 µM
27 | GCAGCACAGAUUUACAUGAGGAUCACCCAUGUCUAUUAAGAUGAGGAUAUGCAUCGAAUGAAGUUGCAGAAGGCAUUGUGCUGC | – | – | 0.00677 µM | 0.00578 µM
28 | GCAGCACAGUUUUACAUGAGGAUCACCCAUGUCUAUUGAGAUGAGGAUAUGCAUCGAAUGAAGUUGCAGAAGGCAUUGUGCUGC | – | – | 0.0112 µM | 0.00646 µM
29 | GCAGCACUGUAGUACAUGAGGAUCACCCAUGUCGAUUGUUAUGAGGAUAUGCAUCGUAUGAAGAUGCAGAAGGCAUUGUGCUGC | – | – | 0.00522 µM | 0.00504 µM
30 | GCAGCGUAUGUAGGAUAUCGGUCAGUCUCUGAUCGAGAAGGACAUGAGGAUCACCCAUGUAAAUUACCGACUUUGUCGGGCUGC | 0.00714 µM | 0.00962 µM | – | –
31 | GCAGCGUAUGUAGGAUAUCGGUCAGUUUCUGAUCGAGAAGGACAUGAGGAUCACCCAUGUAUAUUCUAGCGUGAGCUAGGCUGC | 0.0182 µM | 0.0255 µM | – | –
32 | GCAUACAUUCGAGGAUAUCGGUGAACAAAUUAACGAGAAGGCGAUAGAAUGUCUCAUCUUAUGAACAUGAGGAUCACCCAUGUA | – | – | 0.03 µM | 0.0262 µM
33 | GCAUAUCAGGGAGGAUAUGACAUGAGGAUCACCCAUGUAAUUAUGGCUCUGUCAGAAGGCCCAUCGUCAGUAUAGUGACGAGAC | 0.375 µM | 0.137 µM | – | –
34 | GCAUCGCAUGUCAGGAUAUGCUGUACCUUGGUACAGCAGAAGGGACAUGAGGAUCACCCAUGUGCCUACGAUGC | 0.0292 µM | 0.169 µM | – | –
35 | GCAUGACAAAGUCAUGCAAUACGAACAUGAGGAUCACCCAUGUAGGAUAUGCUACUCAAAGAGUAGCAGAAGGACAUGUGUCUU | 0.0332 µM | 0.182 µM | – | –
36 | GCAUGACAAAGUCAUGCAUAACGAACAUGAGGAUCACCCAUGUAGGAUAUGCUACUCAAAGAGUAGCAGAAGGACAUGUGUCUU | 0.0311 µM | 0.16 µM | – | –
37 | GCAUGUUGGUAGGAUAUGCAGCGAAAACCGCGAGUAGAAGGAUUGACAUGAGGAUCACCCAUGUGAACCUAAGG | 0.0271 µM | 0.0592 µM | – | –
38 | GCAUUGAUAACAGGAUAUAUGAAUCCUACAUGAGGAUCACCCAUGUAGGUGAUCAGCCGCGAUUAGUAGAAGGGUUAUCAAUGC | – | – | 0.0114 µM | 0.00643 µM
39 | GCCAGCGCAUGAGGAUAUGCUCCCGUUUCGGGAGCAGAAGGCAUGUCAUAAGACAUGAGGAUCACCCAUGUAGUUAACAUGGCA | – | – | 0.311 µM | 0.023 µM
40 | GCCAGCUAUGUAGGAUAUGCGCGGCGAGCCUGUGCAGAAGGACAUGAGGAUCACCCAUGUGUUGCGGUCUGAGUACUGAUCGCC | 0.0361 µM | 0.16 µM | – | –
41 | GCCAGGAUGUAAGGAUAUGCUGAGGAAUACUCAGCAGAAGGUACAUGAGGAUCACCCAUGUAAUCCUAAUAAUAAUAACCUGGC | 0.0111 µM | 0.0166 µM | – | –
42 | GCCAGUUAUGUAGGAUAUGCGCAGCGAGCCUGAGCAGAAGGACAUGAGGAUCACCCAUGUGUUGCGGUUUGAGUACUGAUCGCU | 0.0246 µM | 0.13 µM | – | –
